What was measured:
HCT-116 [1] = assay: Induction of apoptosis in human HCT116 cells pretreated with Z-VAD-FMK pan-caspase inhibitor for 1 hr assessed as early apoptotic cells at 0.5 uM after 48 hrs by Annexin V-FITC/propidium iodide staining-based FACS analysis (reference value: 1.34%); format: functional; set-up: scale not given: the % may be the effect or the level left
[2] = Volume of distribution at steady state in Sprague-Dawley rat at 1.0 mg/kg, iv; format: ADME, organism-based; details: in vivo, read-out: Vdss
Summary of the method: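 Male SD rats given 1.0 mg/kg i.v. in DMSO/Tween 80/normal saline vehicle; plasma concentration–time profile used for clearance, Vss, MRT.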

DU-145 = assay: Antiproliferative activity against human DU145 cells after 72 hrs by sulforhodamine B assay; format: functional, cell-based; details: DU-145, 72 h
Summary of the method: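 Cells grown in ATCC-specified medium with 10% heat-inactivated FBS, penicillin/streptomycin and 10 mM Hepes, at 37 °C under 5% CO2. Seeded, cultured overnight, then exposed to gradient concentrations for 72 h. Growth read by SRB staining; inhibition % = [1−(A450 treated/A450 control)]×100. IC50 obtained by the Logit method from independent experiments.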

Liver = assay: Intrinsic clearance in rat liver microsomes assessed per mg protein up to 60 mins by LC-MS/MS analysis; format: ADME, microsome; details: 1 h
Summary of the method: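 Liver microsomes (0.33 mg/mL protein) in 0.1 M Tris/HCl pH 7.4 with 5 mM MgCl2, 1 mM NADPH, compound at 0.1 μM final (0.01% DMSO, 0.005% BSA), 37 °C; samples at 0, 7, 17, 30, 60 min quenched in methanol, centrifuged, LC-MS/MS; T1/2 and Clint per g protein derived.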

HCT-116 [3] = assay: Induction of apoptosis in human HCT116 cells assessed as early apoptotic cells at 2 uM after 48 hrs by Annexin V-FITC/propidium iodide staining-based FACS analysis (reference value: 2.35%); format: functional
HCT-116 [4] = assay: Induction of apoptosis in human HCT116 cells assessed as early apoptotic cells at 0.5 uM after 48 hrs by Annexin V-FITC/propidium iodide staining-based FACS analysis (reference value: 2.35%); format: functional
HCT-116 [5] = assay: Induction of apoptosis in human HCT116 cells pretreated with Z-VAD-FMK pan-caspase inhibitor for 1 hr assessed as late apoptotic cells at 1 uM after 48 hrs by Annexin V-FITC/propidium iodide staining-based FACS analysis (reference value: 3.15%); format: functional; set-up: scale not given: the % may be the effect or the level left
Mus musculus = assay: Toxicity in BALB/C nude mouse xenografted with human HCT116 cells assessed as body weight loss at 10 mg/kg, iv once daily for 14 days starting on day 14 post tumor implantation measured every 4 days during compound dosing; format: organism-based; details: in vivo
Summary of the method: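 Male BALB/c nude mice (18–20 g) with subcutaneous HCT116 implants in right axilla; treatment from day 14 once tumors exceeded 100 mm3, randomized (6/treated, 10/control group); 10 mg/kg i.v. or 30 mg/kg i.p. daily for 14 days in 1% DMSO/saline; 5-FU 15 mg/kg as reference; body weight tracked, mean ± SD of 6 mice.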

Vd [2]: 7.98 L/kg | IC50 (DU-145): 220 nM | intrinsic clearance (Liver): 27.7 mL/min/g
SMILES: CCN(CC)CCCn1c2c(c3ccccc3c1=O)C(=O)C(=O)c1cc(C)oc1-2
Activity (HCT-116 [1]): 1.53% | Activity (HCT-116 [3]): 23.98% | Activity (HCT-116 [4]): 2.39% | Activity (HCT-116 [5]): 6.47% | Activity (Mus musculus): Non-Toxic

Reference: ChEMBL document CHEMBL4033782, “Structural Modification of Natural Product Tanshinone I Leading to Discovery of Novel Nitrogen-Enriched Derivatives with Enhanced Anticancer Profile and Improved Drug-like Properties” (J Med Chem, 2018)
